Results: ChEMBL document CHEMBL4513216, “Probing the Open Global Health Chemical Diversity Library for Multistage-Active Starting Points for Next-Generation Antimalarials” (ACS Infect Dis, 2020)

assay: Toxicity liver stage against HepG2, at 10uM; assay type: cell-based; design: test concentration 10 uM, cell line HepG2-A16-CD81EGFP; details: human, HepG2-A16-CD81EGFP cells; read-out: INHIBITION
In short: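 Uninfected HepG2-A16-CD81EGFP cells, 3 × 10^3 per well, 1536-well, plated on prespotted compound at 10 μM final, parasite-free screening media added to match infected plates; puromycin 10 μM positive, DMSO 0.5% negative; run in parallel with 48 h PbLuc assay at 37 °C, 5% CO2; viability by CellTiter-Glo luminescence, normalized to controls.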

| Structure (SMILES) | cytotoxicity at 10 µM [%] |
| --- | --- |
| FC(F)(F)c1ccc2nc([C@H]3CCN(C4CCC4)C3)[nH]c2c1 | 8.04 |
| CNCc1cn(C[C@H]2C[C@@H]3CCN2C[C@@H]3C(=O)NC2CCCCC2)nn1 | 1.73 |
| Cn1cnc2cc(CCC(=O)Nc3nc[nH]n3)ccc21 | 4.44 |
| O=C(NCCN1CCCC1)c1nc2c(o1)CN(c1ncccn1)C2 | 1.24 |
| COCC(=O)N1CCC2(CC1)CC(N1CCN(C)CC1)CO2 (configuration not stated) | -1.25 |
| CN1C(=O)CC2(CCN(Cc3cnn(C)c3)CC2)c2ccccc21 | 15.7 |
| Cc1cnc(CNC(=O)c2cc3c(s2)CCN3S(C)(=O)=O)cn1 | 2.22 |
| CCc1c(C(=O)O)nnn1-c1ccc(C)cc1C | -5.11 |
| CCn1cc(Cl)c(C(=O)NCCCN(C)C)n1 | 9.46 |
| Cc1cccc(-n2nnnc2C(C)(C)Nc2ccccc2C)c1 | 8 |
| O=C1CNc2ncnc(N3CCN(Cc4ccccc4F)CC3)c2N1 | 9.87 |
| CCn1ccc(NC(=O)CCc2c(C)nn(C)c2C)n1 | 4.01 |
| Nc1cc(-c2c[nH]nc2C2CCCN2S(=O)(=O)c2ccccc2)ccn1 (configuration not stated) | 6.34 |
| CN1CCCC(Cc2cc(N(C)C)ncn2)C1 (configuration not stated) | 11.1 |
| Cc1cnc2cc(C3CCN(C(=O)c4ccncc4)CC3)[nH]c2n1 | -22.1 |
| COCc1nc(C2CCN(Cc3ncc[nH]3)CC2)no1 | -23.1 |
| CN(C)C(=O)CN1CCCCC1c1nc(N)ncc1-c1ccc(Cl)cc1 (configuration not stated) | -14.9 |
| CCCNC(=O)c1cncc(CC2CCCN(C)C2)c1 (configuration not stated) | -16 |
| Cc1cc(-c2cnc(N3CCNC(=O)C3)nc2-c2cccnc2C)on1 | -6.9 |
| Cc1ccc(-c2cc(N)c(=O)n(CC(=O)NCC3CCCCC3)n2)s1 | 2.44 |
| O=C(NCCO)C1(Cc2cc(-c3ccc(F)cc3F)no2)CCOCC1 | 0.333 |
| Cc1ccc(S(=O)(=O)N2C[C@H]3C[C@H](NC(=O)c4ccn(C)n4)[C@H]3C2)cc1 | -1.11 |
| CNc1cncc(C2CCCN2Cc2ccccc2OCC(=O)O)n1 (configuration not stated) | -0.105 |

| Structure (SMILES) | cytotoxicity at 10 µM [%] |
| --- | --- |
| COc1cc(OC)cc(-c2noc(CN)n2)c1 | 20.6 |
| O=C(Cc1ccc2c(c1)CCC2)NC1CCN(Cc2ccccc2)CC1 | 1.88 |
| CCOc1cc(Cl)ccc1CNC(=O)c1ccc(=O)n(C)c1 | -4.01 |
| COc1cccc(CN(C)C(C)C(=O)Nc2nc(C)c(C)s2)c1 (configuration not stated) | 9.74 |
| Cc1ccc(C(=O)NCc2ccnc(N3CCN(C)CC3)c2)cn1 | -2.07 |
| CN(C)C(=O)C1SCCc2ccccc21 (configuration not stated) | 1.81 |
| O=C(Cn1cc(C2CC2)nn1)N(Cc1ccco1)CC1CCCO1 (configuration not stated) | 0.0636 |
| O=S(=O)(Cc1ccon1)N1CCN(c2ccncc2Cl)CC1 | -4.96 |
| COc1ccc(OCCNC(=O)c2ccc3c(=O)[nH][nH]c(=O)c3c2)cc1 | -4.83 |
| Cc1cnn(CCNCc2cc(C)no2)c1 | 8.77 |
| CCc1cnc(CN(C)C(=O)NC2CCN(CC3CC3)C2)s1 (configuration not stated) | -3.86 |
| CC(CC(=O)Nc1ncn(CC(=O)NCc2ccccc2)n1)C1CC1 (configuration not stated) | 7.12 |
| Cc1cc(F)ccc1NC(=O)NCC(C)N1CCOCC1 (configuration not stated) | -4.1 |
| CCN(CCC(F)(F)F)S(=O)(=O)c1cccc(F)c1C#N | -3.77 |
| CC(C)(C)c1ncc(CNc2ccn(CCc3ccncc3)n2)s1 | 26.1 |
| Cc1nnc(C(NS(=O)(=O)c2cc(C)c(F)cc2F)C(C)C)[nH]1 (configuration not stated) | -6.04 |
| CC(C)C(=O)N1CCN(CCOc2cccc(C#N)c2)CC1 | 10.8 |
| CN(Cc1ccccc1)CC(C)(C)NC(=O)c1ccon1 | 13 |
| CCN1CCN(c2ccc(C(=O)NCCn3ccnc3)cc2F)CC1 | 10.8 |
| Cc1cc(F)c(S(=O)(=O)Nc2ccn(CCC#N)n2)cc1F | 17.3 |
| Cc1cccc(N2CCN(C(=O)CCCC(=O)N(C)C)C(C)C2)n1 (configuration not stated) | 14.6 |
| CCS(=O)(=O)NCCNCc1cc(F)ccc1Br | 1.58 |
| CC(C)C(=O)N1CCN(CC(O)c2cc(Cl)ccc2Cl)CC1 (configuration not stated) | 3.41 |

| Structure (SMILES) | cytotoxicity at 10 µM [%] |
| --- | --- |
| CCCC1(CNCc2ncc[nH]2)CCC1 | 2.24 |
| CCOCCN1CCN(Cc2nc(C3CC3)no2)CC1CC (configuration not stated) | -5.75 |
| O=C(c1cnccn1)N1CCc2c(COCC3CC3)cncc2C1 | -72.4 |
| O=C(c1ccccn1)N1CC[C@@H](N2CCOCC2)[C@@H]1Cc1ccccc1 | -77.9 |
| CS(=O)(=O)NCc1nnc2n1CCN(CC1CC1)C2 | -0.285 |
| O=C(O)[C@@H]1CN(C(=O)CSCCN2CCCC2)C[C@H]1c1ccccc1 | -12.1 |
| COc1ccccc1N1CCC(N2CCOCC(CO)C2)CC1 (configuration not stated) | -6.85 |
| CCC[C@H]1CN(C2CCOCC2)C[C@@H]1NC(=O)CCc1cnccn1 | 3.12 |
| CCCN(CCC)C(=O)c1cc(CN2CCC(O)CC2)on1 | 1.29 |
| CC(=O)NCCNc1nc(-c2ccccn2)nc2c1c(C)nn2C | 2.72 |
| CCN(Cc1ccccn1)Cc1cc(Cl)ccc1OC | 1.45 |
| COc1cc(C2CC(=O)NCc3nc4sccn4c32)cc(OC)c1O (configuration not stated) | -0.966 |
| CCCOc1cc(Cl)c(CN2CCNC(C(=O)NC3CC3)C2)cc1OC (configuration not stated) | 0.508 |
| Cc1ncsc1CCCNC(=O)C1CC2(CCNCC2)CN1C (configuration not stated) | 9.18 |
| Cc1nn(C)c2nc(N(C)CCN(C)C)sc12 | 9.38 |
| CC(C)=CCCC1(C)CCC(=O)N(CCc2csc(N)n2)C1 (configuration not stated) | -4.27 |
| Cc1nc(O)cc(C2CCCN(C(=O)COCc3ccccc3)C2)n1 (configuration not stated) | -11 |
| O=C(Cc1ccccn1)N1CCC2(CC1)[C@H](O)C[C@@H]2O | -2.34 |
| COCc1nc(CNC(=O)C(C)n2ccnc2C(C)C)no1 (configuration not stated) | -0.376 |
| Nc1nc2c(c(NCc3cnc4c(c3)CCC4)n1)CCNC2 | 1.98 |
| Cc1nccnc1N1Cc2cnn(Cc3ccc(F)cc3)c2C1 | 2.45 |
| Cc1c(-c2c(-c3ccccc3)ncn2[C@@H](C(=O)O)[C@H](C)O)cnn1C | -7.67 |
| CCNc1ccnc(NCC2(N(C)C)CCOCC2)n1 | -0.686 |

| Structure (SMILES) | cytotoxicity at 10 µM [%] |
| --- | --- |
| CCc1ccc(NC(=O)C2CCN(C(=O)COC)CC2)cc1 | 0.929 |
| CCc1nnc(CN(CC)C(=O)C2CC(=O)N(CC)C2)o1 (configuration not stated) | 1.97 |
| CCOCCC(=O)N(C)Cc1noc(C(C)C)n1 | 6.13 |
| O=C(CN1CCCC(c2ccc(C(=O)O)cc2)C1)NC1CC1 (configuration not stated) | -9.87 |
| Cc1cnccc1CN1CC[C@@](C)(O)[C@H](Oc2ccccc2)C1 | -1.78 |
| CNS(=O)(=O)Cc1ccc(CNC(=O)c2ccccn2)cc1 | -0.945 |
| Cc1oc(C(=O)O)cc1S(=O)(=O)Nc1cc(Br)ccc1Cl | 0.386 |
| Cc1noc(Cl)c1CCC(=O)N1CCN(CC(C)(C)O)CC1 | 1.61 |
| Cc1nc(C)c(C(=O)NCCNc2ncccn2)s1 | -3.65 |
| O=C(c1csc(-c2ccccn2)n1)N1CCCC1Cn1cccn1 (configuration not stated) | -3.69 |
| c1ccc(-c2nc(CNC3CCc4ncnn4C3)cs2)cc1 (configuration not stated) | -6.19 |
| COc1c(CNC(c2ccccc2)c2nccn2C)c(C)nn1C (configuration not stated) | -3.16 |
| CC(C)c1nnc2n1CCN(Cc1ncc(-c3ccccc3)o1)C2 | -12.8 |
| CCOc1ccccc1C(CC(=O)Nc1ncc(C)s1)NC(C)=O (configuration not stated) | -15.3 |
| Cc1nc(CN(C)C2CCN(CCc3cccs3)C2)no1 (configuration not stated) | 6.03 |
| CCn1ccnc1CN1CCCN(C(=O)Cc2ccc(C)s2)CC1 | -19 |
| CN(CCCOc1ccc(F)cc1)Cc1nc2c(cnn2C)c(=O)[nH]1 | -4.62 |
| COCCCN(C)Cc1nc2c(cnn2C)c(=O)[nH]1 | -4.2 |
| Cc1nc(CNC(=O)NCC(O)c2ccc(F)c(F)c2)cs1 (configuration not stated) | -3.88 |
| Cc1c[nH]cc1C(=O)N1CCN(CCc2cccs2)CC1 | -6.8 |
| Cc1cc(C)c(CNC(=O)NCC2CCCO2)c(=O)[nH]1 (configuration not stated) | -3.76 |
| Cc1ccc(C)c(OC2CCN(C(=O)c3ccc(O)nc3)CC2)c1 | 3.23 |
| CN1CCN(C2CCN(CC(=O)NCC(F)(F)F)CC2)C1=O | -9.78 |

| Structure (SMILES) | cytotoxicity at 10 µM [%] |
| --- | --- |
| CN(C)CC1CN(c2cnc3ccccc3n2)CCO1 (configuration not stated) | -9.93 |
| CN(Cc1ccc(F)cc1)C(=O)NCc1nnc2n1CCCCC2 | -10.1 |
| CC(CN1CCOCC1)OC(=O)c1ccccc1I (configuration not stated) | -6.37 |
| CNC(=O)N1CCC2(CC1)CN(C)Cc1cc(F)ccc12 | 4.16 |
| CN(CCO)CC1COCCN1C(=O)CCC1CCCC1 (configuration not stated) | -9.83 |
| Cc1ccc(CN2CCc3nnc(COCCN(C)C)n3CC2)o1 | 2.9 |
| COCCN1CCCC2(CCN(c3ccsc3)C2=O)C1 (configuration not stated) | -79.6 |
| O=C1C[C@@H]2[C@H](CCN2Cc2ccco2)N1c1ccsc1 | 8.55 |
| Cc1noc(C)c1CN1CC[C@H]2OCC[C@@]2(C(=O)N2CCCC2)C1 | -70.7 |
| Cc1ccccc1C(=O)N1Cc2c(Cn3ccnc3)nn(C)c2C1 | -72.1 |
| O=C([C@H]1CCS(=O)(=O)[C@@H]2CN(CCc3ccccc3)C[C@H]12)N1CCCC1 | 0.688 |
| Fc1ccc(CN2CC[C@H]3O[C@@H](COCc4cccnc4)CC[C@H]32)cc1 | -70 |
| N#Cc1ccc(NC(=O)C2CSCN2)cc1 (configuration not stated) | 2.62 |
| Cc1noc(C)c1CN1C[C@@H]2COC[C@@H](C(=O)N3CCCCO3)[C@@H]2C1 | -71.7 |
| Cc1noc(C)c1CN1CC2(CCCCN2C)CC1=O (configuration not stated) | 2.75 |
| c1cncc(OCC2CN(Cc3ccsc3)Cc3nccn3C2)c1 (configuration not stated) | -72.4 |
| CC(=O)NCc1noc2c1CN(CCN1CCCC1)CC2 | -5.46 |
| Cc1ccc(CN2C[C@@H]3C[C@H](C(=O)NCc4cccnc4)[C@H](C2)O3)o1 | 3.82 |
| CCc1c(C)[nH]c2cc(C3CCN(Cc4ccncc4C)C3)nn2c1=O (configuration not stated) | -14.1 |
| CC(C)=CCN1C[C@@H]2CC[C@H]1CN(Cc1cc(=O)[nH]c(=O)[nH]1)C2 | -17.3 |
